# Only some compounds are listed: those with a hit (about 2.3% of all), similar ones and a draw of the others.
# DNMT1 block: human DNMT1 methyltransferase inhibitors, primary screen, biochemical, molecular beacon, fluorescence, HinP1I cleavage, uHTS | 0.83% of 360,000 active | DNA (cytosine-5)-methyltransferase 1 (Homo sapiens), P26358 | inhibition (reported as % activation of signal), % at 10 µM | AID 588458, 2011; in the data active means inhibition above about 50%
# LMPTP inh: LMPTP phosphatase inhibitors, primary screen, biochemical, fluorescence intensity, uHTS; Low molecular weight phosphotyrosine protein phosphatase (Homo sapiens), P24666; recombinant LMPTP-A, OMFP fluorogenic substrate; inhibition, % at 20 µM; 0.22% of 360,000 active;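 active means compounds that cut the enzyme signal by at least half of the control window in the single-dose screen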;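 further: plate controls were DMSO wells with enzyme plus substrate for no effect and substrate without enzyme for full effect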
#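 Assay system: LMPTP-A phosphatase enzyme | Input: 0.625 nM enzyme | Also added: Fluorogenic phosphatase substrate OMFP at 400 µM final | Compound dosing: One test concentration per compound, 20 µM, with 3% DMSO overall | Schedule: 50 min enzyme reaction at room temperature, protected from light | Signal: Fluorescence intensity | Benchmarks: no-enzyme and uninhibited controls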
# SUMO1-SIM PPI: modulators of SUMO1 protein-protein interactions, primary screen, biochemical, uHTS. SUMO1 binding to a labelled peptide, TR-FRET, 1 h. inhibition, % at 20 µM. 0.33% of 360,000 active. AID 602429, 2012; in the data active means inhibition above about 37%
# Scp-1 inhibitor: Scp-1 phosphatase inhibitors, primary screen, biochemical, colorimetric, uHTS. Carboxy-terminal domain RNA polymerase II polypeptide A small phosphatase 1 (Homo …. Recombinant Scp1, phosphopeptide, malachite green phosphate absorbance. inhibition, % at 20 µM. 0.88% of 340,000 active. AID 493091, 2011;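 active means inhibition above about 50% at 20 µM, limit read from the data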;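 further: plate controls were DMSO wells with enzyme for no effect and wells lacking enzyme for full effect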
#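 Material: truncated SCP-1 phosphatase (76-261aa) / Buffer or medium: 50 mM Tris acetate pH 5.5, 0.005% Tween-20, 10 mM MgCl2 / Compound dosing: one concentration, 20 µM, with 1.0% DMSO / Incubation: 45 min room-temperature reaction, 5 min colour, 30 min stabiliser / Detection: colorimetric free-phosphate detection, absorbance 630 nm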
# STEP inh: STEP phosphatase inhibitors, primary screen, biochemical, fluorescence intensity, uHTS | Tyrosine-protein phosphatase non-receptor type 5 (Homo sapiens), P54829 | recombinant STEP, OMFP fluorogenic substrate | inhibition, % at 20 µM | 0.25% of 360,000 active | AID 588621, 2011;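 active means inhibition at 20 µM, scaled per plate between control wells, above about 37%, limit read from the data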;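 further: 0% = DMSO with enzyme and substrate and 100% = substrate only without enzyme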
# Target sequence (P54829 whole entry, looked up): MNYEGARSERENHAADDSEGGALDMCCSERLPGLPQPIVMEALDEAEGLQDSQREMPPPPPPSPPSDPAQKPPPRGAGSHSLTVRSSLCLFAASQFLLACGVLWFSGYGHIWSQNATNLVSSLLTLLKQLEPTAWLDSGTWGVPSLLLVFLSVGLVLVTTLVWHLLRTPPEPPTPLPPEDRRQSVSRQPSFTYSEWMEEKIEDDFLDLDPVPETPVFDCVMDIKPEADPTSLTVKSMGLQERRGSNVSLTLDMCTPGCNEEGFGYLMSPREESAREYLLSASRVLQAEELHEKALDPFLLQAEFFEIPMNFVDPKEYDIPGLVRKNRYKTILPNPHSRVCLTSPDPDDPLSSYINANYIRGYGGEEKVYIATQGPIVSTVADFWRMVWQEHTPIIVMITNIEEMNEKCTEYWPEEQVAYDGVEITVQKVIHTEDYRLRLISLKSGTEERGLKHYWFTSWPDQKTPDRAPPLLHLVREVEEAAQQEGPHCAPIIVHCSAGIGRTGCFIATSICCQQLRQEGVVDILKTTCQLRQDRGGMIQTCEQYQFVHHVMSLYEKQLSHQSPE
#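 Material: STEP (striatal-enriched tyrosine phosphatase) enzyme, cell-free; Compound dosing: 20 µM single dose in 1% DMSO; Technique: fluorescence read at 480 nm ex / 540 nm em; Times: reaction 20 min, ambient temperature; Medium: 50 mM Bis-Tris pH 6.0 with 2.5 mM DTT and 0.005% Tween 20; Also added: OMFP at 25 µM.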
# NadD block: inhibitors of S. aureus NadD, primary screen, biochemical, colorimetric, uHTS. 0.78% of 360,000 active. AID 602399, 2012. inhibition, % at 20 µM. purified NadD enzyme, colorimetric absorbance read-out. Nicotinate-nucleotide adenylyltransferase NadD (Staphylococcus aureus N315); in the data active means inhibition above about 26%
# The depositor's hits bear a star; i = inactive; x = no result shown; + = active, no number.
SMILES,DNMT1 block,LMPTP inh,SUMO1-SIM PPI,Scp-1 inhibitor,STEP inh,NadD block
CCC1CCCCN1CCCNC(=O)COc1cc(=O)n(C)c2ccccc12 (centres undefined),-1.3,-0.9,43.7*,-9.0,-3.3,1.7
C#CCOCCOCCOCCNc1nc(N2CCN(C(=O)CCCCCCCCCCNC(=O)Cn3cc(C[C@@H](C)O)nn3)CC2)nc(N2CCN(C(=O)CCCCCCCCCCNC(=O)[C@@H]([C@H](C)CC)n3cc(CCCCCN)nn3)CC2)n1,-151.6,3.7,-142.0,35.0,7.3,33.5*
CCOC(=O)/C(=C\C=C1/Sc2cc(OCC)c(OCC)cc2N1CC)C(C)=O,93.1*,14.6,-201.1,0.6,-129.4,-6.4
COc1cc(/C=N/n2c(-c3ccc4c(c3)NC(=O)CO4)csc2=Nc2cccc(C)c2)ccc1O,-31.4,4.7,1.3,2.5,-1.2,34.6*
Cc1cc(C)c(S(=O)(=O)/N=C2\C=C(Nc3ccc(C(=O)O)cc3)C(=O)c3ccccc32)c(C)c1,36.0,6.3,57.7*,35.6,6.0,31.0*
CCOc1ncccc1C(=O)Nc1ccc(S(=O)(=O)N2CC(C)CC(C)C2)cc1 (centres undefined),-6.0,-1.5,-9.5,-9.5,0.6,-6.4
CNC(=O)c1[nH]cnc1C(=O)Nc1ccc(Cl)cc1,-4.2,-0.5,4.4,-2.3,0.6,-2.8
Cc1ccc(N=C2NC(=O)/C(=C/c3cn(C)c4ccccc34)S2)cc1C,-8.8,2.2,0.0,5.3,-5.2,33.9*
O=C(N/N=C/c1ccc(-c2ccccc2[N+](=O)[O-])o1)c1cncc(Br)c1,-20.1,2.2,-1.6,-2.7,3.5,0.4
Cn1c2ccccc2c(=O)c2cc(C#Cc3ccccn3)ccc21,26.0,11.2,-14.7,58.0*,4.2,2.4
CC(C)c1ccc(S(=O)(=O)N2CCN(CC(=O)Nc3ccc(Cl)cc3F)CC2)cc1,-6.2,1.7,-1.8,2.3,2.1,2.9
N#Cc1ccc(NC(=O)c2sc3cc(C(F)(F)F)cnc3c2-c2cccs2)cc1,0.1,-0.5,55.9*,-12.0,2.2,13.9
Cc1ccc(S(=O)(=O)N2CCOCC2)cc1NC(=O)COC(=O)CCOc1ccc(C(C)(C)C)cc1,2.0,3.1,0.6,-4.7,0.3,-7.9
O=C(COc1ccccc1)Nc1sc2c(c1C(=O)NCc1cccnc1)CCCC2,29.7,51.3*,-4.4,6.7,4.5,3.1
COc1ccc(/C=N\NC(=O)c2cc(O)c(O)c(O)c2)cc1COc1ccc(C(=O)OCC(C)C)cc1,-14.4,12.2,16.3,50.6*,5.9,60.1*
O=c1[nH]c2ccccc2c2nc3ccccn3c12,8.3,0.0,-2.5,0.4,2.3,2.0
C/C(=N/NC(=O)CNc1ccc(Cl)cc1C)c1ccc(C)cc1,6.1,-0.1,0.6,-5.0,0.4,-0.9
CCc1ccc(NC(=O)Cn2nnc(C(=O)NCc3ccco3)c2N)cc1,-1.0,1.6,-0.6,-4.0,-2.4,-3.2
COc1ccc(-n2c(SCC(=O)O)nc3sc4c(c3c2=O)CCCC4)cc1,-0.1,0.4,9.4,-3.0,2.3,-4.3
COc1cc2cnc(-c3ccccc3)c(-c3ccc(C#N)cc3)c2cc1OC,1.6,-0.3,0.8,24.9,1.0,-1.5
CCOC(=O)c1c(C)n(C)c2ccc(OC)c([N+](=O)[O-])c12,-2.5,-0.2,3.4,-4.0,3.0,-0.4
CC1(C)Cc2c(sc(NC(=O)COc3cccc4ccccc34)c2C#N)C(C)(C)N1,26.3,4.4,-42.9,-10.8,69.3*,-0.2
Nc1cc(S(=O)(=O)Nc2ccccc2Cl)ccc1N1CCCCC1,-14.1,9.6,5.5,-4.6,3.5,11.4
O=c1ccc2c(-c3ccccc3)c3ccc(O)cc3oc-2c1,+,-148.2,i,18.4,i,9.4
Cc1ccccc1N=Nc1ccc(O)c2ncccc12,71.0*,-0.5,-6.6,-0.2,3.8,32.7*
CC1(c2ccccc2)CC(C)(C)N2C(=O)/C(=C3\SC(=S)NC3=O)c3cccc1c32 (centres undefined),34.1,3.9,-2.8,-13.2,0.1,35.1*
Cc1ccccc1C(=O)N1CCC(C(N)=O)CC1,1.6,-1.6,55.2*,-5.9,1.7,-0.3

# Screening results as filed in PubChem.
